Experimental data taken from the RNAGym collection of RNA variant scans (doi:10.1002/anie.201605470).

B1: Osa-1-4 twister ribozyme (parent)
chain: CCGCCUAACACUGCCAAUGCCGGUCCCAAGCCCGGAUAAAAGUGGAGGGGGCGG

Variants of: B1
Assay: self-cleavage, relative activity (ratio to wild type); higher = more cleavage; co-transcriptional
Outline: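 The 48 positions downstream of the cleavage site in a 54-nucleotide Oryza sativa twister ribozyme template were synthesised at 97 % wild-type base and 1 % of each other base. The template was transcribed in vitro at 37 °C for 2 h, with self-cleavage allowed during transcription. Reads with or without upstream sequence after deep sequencing marked cleavage status, and relative activity is fraction cleaved normalised to wild type.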

self-cleavage, 0.95:
A17G C52A
A17G G19A
A17U C20U
A17U G53A
U18A
U18C U37G

self-cleavage, 0.89:
A17U U18A

self-cleavage, 0.8:
A17U C9G
A17U U43C

self-cleavage, 0.05:
A17G C31A
A17G G30A
A17G G30U
A17U A7C
A17U A29C
A17U C31A
A17U G30A
U18G U24G
G19A G22C
G19A G23U
G19A G30A
G19C G34C
G19C G42A

self-cleavage, 0.64:
A17U C15U

self-cleavage, 1.05:
A17U A36G
A17U C21U

self-cleavage, 0.26:
A17G G49A

self-cleavage, 0.72:
A17G U43C
G19A G44C

self-cleavage, 0.86:
A17G U12A
A17U C11U
A17U G35C
U18G U37C

self-cleavage, 0.4:
G19A G44U

self-cleavage, 0.19:
A17G C32U
A17G C33U
A17U A29U
A17U C33A
A17U G51C

self-cleavage, 0.48:
A17U C11G

self-cleavage, 0.9:
A17G C31U
A17G C52G
A17G G54A
A17U A41G
A17U G35A
A17U U18C

self-cleavage, 0.38:
A17U G19U
A17U G51U
U18G U24C

self-cleavage, 0.81:
A17G U43A
A17U C9U

self-cleavage, 0.3:
A17G G51U
A17U U24A
U18C U43G

self-cleavage, 1:
A17U C26U
A17U G44A
A17U G54C
G19A U37G

self-cleavage, 0.68:
G19A G35C

self-cleavage, 0.58:
A17G G42A
A17U U12C
U18A U43G

self-cleavage, 0.93:
A17U A40G
A17U C25U
U18A U37G
G19A U18C

self-cleavage, 0.96:
A17U A41U
U18C

self-cleavage, 0.59:
U18G U37A

self-cleavage, 0.09:
A17U A7U
A17U A40C
A17U A46G
A17U C21G
A17U C26G
G19A G42C
G19A G49C
G19A G53C
G19A U12C
G19A U24G

self-cleavage, 0.42:
A17U A8U
G19C G35U

self-cleavage, 0.17:
A17G G45U
A17G G47C
A17U C32G
A17U G42A
G19A G51U

self-cleavage, 0.39:
A17G U12G
G19A G34U

self-cleavage, 0.84:
U18G
G19A U18A

self-cleavage, 0.52:
A17G G19U
A17G U18C

self-cleavage, 1.01:
A17G C52U
A17G U37G
A17U C52U
A17U U37G
G19A U18G

self-cleavage, 0.44:
A17G G51A
A17U U12G
A17U U24C

self-cleavage, 0.63:
A17G U37A
A17U A40U
A17U G22U
U18A U37A

self-cleavage, 0.41:
A17G G34C
A17U C9A
A17U G53U

self-cleavage, 0.27:
G19A G50C
G19C

self-cleavage, 0.67:
A17U G51A
U18G U43C

self-cleavage, 0.12:
A17G G48U
A17G G53C
A17U C31G
A17U G53C
G19A G22U
G19A G23A
G19A U12A
G19A U43C
G19A U43G

self-cleavage, 0.82:
A17U G34A

self-cleavage, 0.37:
A17U A28G
U18A U24C

self-cleavage, 0.11:
A17U A8C
A17U G22C

self-cleavage, 0.94:
A17G U18A
A17U A28C
A17U C31U
A17U G44U
A17U U12A

self-cleavage, 0.61:
G19A G34A

self-cleavage, 0.21:
A17G G42U
U18C U24A

self-cleavage, 0.35:
A17U A29G
U18C U43C
G19A G22A

self-cleavage, 0.31:
G19A G54A

self-cleavage, 1.02:
A17G U37C
A17U A38G
A17U A38U
A17U C52A
A17U G50C
A17U G50U

self-cleavage, 0.62:
A17U A8G
A17U C15A

self-cleavage, 0.78:
A17U G34U

self-cleavage, 0.66:
A17G G35C

self-cleavage, 0.5:
A17U G34C

self-cleavage, 0.46:
A17G G47A

self-cleavage, 0.51:
A17G G50A
A17G U43G

self-cleavage, 0.83:
A17U C21A
A17U G19A
U18A U43A
G19A G35A

self-cleavage, 0.99:
A17G G50U
A17U G54A
A17U G54U
G19A

self-cleavage, 0.29:
A17G C27U
A17G G19C
A17U C27A
A17U G42C
G19C G35C

self-cleavage, 0.36:
A17G U24C
U18A U43C

self-cleavage, 1.03:
A17U
A17U A39G
A17U A39U
G19A U37C

self-cleavage, 0.76:
U18G U43A

self-cleavage, 0.88:
A17G G44A
A17G G44C
G19A U37A

self-cleavage, 0.97:
A17G G22A
A17U A28U
U18C U37C

self-cleavage, 0.73:
A17G G34A
A17U U37A

self-cleavage, 1.06:
A17U U37C

self-cleavage, 0.25:
A17G G49U
A17U C14G
A17U C27U
A17U C32U
A17U G49A
U18A U24A
G19A G34C

self-cleavage, 0.56:
A17G U12C
A17U G23A
A17U G42U
G19A G50U

self-cleavage, 0.14:
A17G G51C
A17U C25A
A17U G13A
G19C G44C

self-cleavage, 0.85:
A17G G53A
A17G U18G
A17U C20A
A17U C33U
U18G U37G

self-cleavage, 0.87:
A17U U18G

self-cleavage, 0.53:
U18G U24A

self-cleavage, 0.65:
U18C U43A
G19A G54U

self-cleavage, 0.15:
A17G C32G
A17G G22C
A17G G48A

self-cleavage, 1.04:
A17U A36U
A17U G22A

self-cleavage, 0.2:
G19A G35U

self-cleavage, 0.92:
A17G G54C
A17U G35U
G19A G50A

self-cleavage, 0.04:
A17G G13U
A17U A46C
A17U G30U
G19C G23A
G19C G23U
G19C G42C

self-cleavage, 0.91:
A17G G50C
A17G G54U
A17U U43A

self-cleavage, 0.98:
A17U A38C
A17U A39C
A17U A41C
A17U C52G
A17U G44C
U18A U37C

self-cleavage, 0.22:
A17G C31G
A17U G49U

self-cleavage, 0.43:
A17G G23A
A17G G45A
A17G G47U
A17G U24A
A17U A7G
A17U G19C

self-cleavage, 0.02:
U18A U24G
U18C U24G
G19C G23C
G19C G30A
G19C G30U
G19C G42U
G19C G47C

self-cleavage, 0.69:
A17U G50A
U18C U37A

self-cleavage, 0.03:
A17G G13C
A17G U24G
A17U G13C
A17U G13U
A17U U24G
G19C G22C
G19C G22U
G19C G30C
G19C G45A
G19C G45C
G19C G45U
G19C G47A

self-cleavage, 0.08:
A17G G23C
A17G G23U
A17G G42C
A17G G49C
A17U G48U
A17U G49C
G19A G47A
G19A G47C
G19A G49A
G19A G49U
G19A G51C
G19A U24A
G19A U24C

self-cleavage, 0.23:
A17G G13A
A17U C20G
G19A G44A
G19A U43A

self-cleavage, 0.74:
A17G G44U

self-cleavage, 0.16:
A17U G47C
A17U G48A

self-cleavage, 0.57:
A17G G34U
A17U U43G

self-cleavage, 0.47:
A17U G47A

self-cleavage, 0.13:
A17G C27G
A17G G48C
A17U C27G
A17U C32A
A17U G23U
A17U G48C
G19A G53U
G19A U12G

self-cleavage, 0.1:
A17U A46U
A17U C25G
G19A G42A
G19C G34A

self-cleavage, 0.07:
A17G C32A
A17G C33G
A17G G45C
G19A G30C
G19A G45A
G19A G47U
G19C G34U
G19C G44A
G19C G44U

self-cleavage, 0.77:
A17G G35U
U18G U43G

self-cleavage, 0.45:
A17U G47U
G19C G35A

self-cleavage, 0.24:
U18C U24C
G19A G54C

self-cleavage, 0.06:
A17G G30C
A17U C26A
A17U C33G
A17U G23C
A17U G30C
A17U G45C
G19A G23C
G19A G30U
G19A G42U
G19A G45C
G19A G45U
G19A G48A
G19A G48C
G19A G48U
G19C G22A

self-cleavage, 0.18:
A17G C33A
A17U C14A
A17U G45U
G19A G53A

self-cleavage, 0.79:
A17G G22U
A17G G35A
A17U A36C
A17U C14U

self-cleavage, 0.33:
G19A G51A

self-cleavage, 0.54:
A17G G53U
A17U C15G
A17U G45A

self-cleavage, 0.7:
A17U C11A
